Test results published in article PMC9890135 (Molecular Cancer Therapeutics, 2022).

Key:
MC38 tumors = experiment: MC38 syngeneic tumor model, XL092 and ICI combination studies; type: in vivo, mice; details: XL092 3 mg/kg orally once a day, anti-PD-1 5 mg/kg twice a week for 2 weeks i.p., 35 days
MET [1] = molecular target: MET (Homo sapiens, UniProt P08581); experiment: Inhibition of receptor phosphorylation, ELISA, PC-3 cells/HGF; type: cell-based
TYRO3 = molecular target: T1, TYRO3 (Homo sapiens, UniProt Q06418); experiment: Inhibition of receptor phosphorylation, ELISA, TYRO3-transfected 293A cells; type: cell-based
T1 sequence (Q06418 41-890): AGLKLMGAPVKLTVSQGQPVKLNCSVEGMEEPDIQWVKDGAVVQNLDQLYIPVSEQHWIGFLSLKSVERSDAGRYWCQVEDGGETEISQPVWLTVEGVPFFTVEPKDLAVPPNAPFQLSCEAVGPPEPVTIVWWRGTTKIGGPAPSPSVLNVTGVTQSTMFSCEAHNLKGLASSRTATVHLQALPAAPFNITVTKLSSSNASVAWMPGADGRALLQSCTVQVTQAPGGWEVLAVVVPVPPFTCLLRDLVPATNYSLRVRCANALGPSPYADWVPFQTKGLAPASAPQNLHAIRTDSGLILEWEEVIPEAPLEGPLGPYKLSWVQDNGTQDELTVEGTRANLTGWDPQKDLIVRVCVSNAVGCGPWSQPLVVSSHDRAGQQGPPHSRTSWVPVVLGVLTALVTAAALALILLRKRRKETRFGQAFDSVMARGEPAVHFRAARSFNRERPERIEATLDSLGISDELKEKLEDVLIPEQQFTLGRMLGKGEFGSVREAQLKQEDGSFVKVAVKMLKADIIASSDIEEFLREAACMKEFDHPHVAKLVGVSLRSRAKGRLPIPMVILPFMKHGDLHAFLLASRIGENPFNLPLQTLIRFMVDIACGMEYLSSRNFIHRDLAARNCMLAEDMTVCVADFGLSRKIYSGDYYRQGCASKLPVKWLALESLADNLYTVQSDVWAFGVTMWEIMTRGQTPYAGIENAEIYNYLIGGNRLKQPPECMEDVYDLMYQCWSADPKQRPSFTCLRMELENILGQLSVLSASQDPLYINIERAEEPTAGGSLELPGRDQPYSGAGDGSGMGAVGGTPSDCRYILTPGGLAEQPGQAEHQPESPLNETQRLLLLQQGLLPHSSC
Procedure, shortened: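 293A cells transfected with TYRO3 were serum-starved 3–24 h, then incubated 1 h in serum-free medium with serially diluted test compound. Receptor phosphorylation quantified by ELISA to derive IC50.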

HUVEC cells = experiment: Cellular proliferation, BrdU incorporation ELISA; type: cell-based; details: Homo sapiens, 48 h, read-out: Proliferation IC50
Procedure, shortened: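 HUVEC seeded at 1,500 cells/well in triplicate in VEGF-containing endothelial growth medium, overnight at 37°C, 5% CO2. Serial dilutions added for 48 h. BrdU labelling 2 h at 37°C, FixDenat 30 min at RT, anti-BrdU-POD 90 min at RT, washes, then chemiluminescent substrate read.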

MET [2] = molecular target: MET (Homo sapiens, UniProt P08581, DEL964-1010); experiment: Inhibition of receptor phosphorylation, ELISA, Hs 746T cells; type: cell-based
SNU-5 tumors = experiment: SNU-5 xenograft tumor growth; type: in vivo, mice; details: 14 days, oral
Procedure, shortened: (§1)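 Human tumour cells inoculated into the rear flank. Mice randomised at mean volumes of ~200 mm3 (Hs 746T), ~120 mm3 (MDA-MB-231), ~100 mm3 (NCI-H441) or ~90 mm3 (SNU-5). Oral gavage once daily with test compound or vehicle. Tumour volume and body weight measured at least twice weekly. […], using mean volumes at extraction and dosing start.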

MDA-MB-231 tumors = experiment: MDA-MB-231 xenograft tumor growth; type: in vivo, mice; details: 14 days, oral
Procedure, shortened: as §1

AXL = molecular target: T2, AXL (Homo sapiens, UniProt P30530); experiment: Inhibition of receptor phosphorylation, ELISA, A-172 cells/GAS6; type: cell-based
T2 sequence (P30530 26-894): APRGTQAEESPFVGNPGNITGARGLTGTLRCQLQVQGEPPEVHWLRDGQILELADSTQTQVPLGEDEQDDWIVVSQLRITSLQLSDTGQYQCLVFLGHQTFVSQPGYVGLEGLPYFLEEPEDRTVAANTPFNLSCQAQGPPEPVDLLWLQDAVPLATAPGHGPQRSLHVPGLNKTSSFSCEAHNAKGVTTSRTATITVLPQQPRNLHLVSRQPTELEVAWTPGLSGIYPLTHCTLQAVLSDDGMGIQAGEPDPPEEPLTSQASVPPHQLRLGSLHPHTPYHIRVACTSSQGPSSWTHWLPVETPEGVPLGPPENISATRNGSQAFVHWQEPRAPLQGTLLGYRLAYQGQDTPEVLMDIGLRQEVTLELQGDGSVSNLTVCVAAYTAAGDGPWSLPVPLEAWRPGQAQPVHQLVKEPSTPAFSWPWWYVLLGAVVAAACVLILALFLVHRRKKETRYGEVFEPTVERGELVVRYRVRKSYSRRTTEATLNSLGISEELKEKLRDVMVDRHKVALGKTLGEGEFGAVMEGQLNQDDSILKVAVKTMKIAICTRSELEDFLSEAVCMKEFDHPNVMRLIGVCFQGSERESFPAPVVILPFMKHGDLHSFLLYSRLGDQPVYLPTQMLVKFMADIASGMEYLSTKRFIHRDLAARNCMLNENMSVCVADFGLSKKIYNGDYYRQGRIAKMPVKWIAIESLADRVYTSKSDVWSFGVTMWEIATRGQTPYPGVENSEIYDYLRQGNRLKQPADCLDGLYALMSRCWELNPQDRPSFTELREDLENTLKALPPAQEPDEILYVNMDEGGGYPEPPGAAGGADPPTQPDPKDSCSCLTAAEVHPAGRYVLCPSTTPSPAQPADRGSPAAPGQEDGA

[3] = rats; cited from earlier work
peripheral leukocytes = experiment: Peripheral immunocytes by flow cytometry in MC38 tumor-bearing mice; type: in vivo; details: 7 days, XL092 30 mg/kg
Procedure, shortened: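 Female C57BL/6 mice (5–6 weeks) inoculated s.c. with 1 × 10^6 MC38 cells, randomised at ~200 mm3. […] single-cell suspensions surface-stained with a lineage panel plus fixable viability dye. Medians compared by Mann–Whitney U.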

In the case of `CNC(=O)c1cc2c(Oc3ccc(NC(=O)C4(C(=O)Nc5ccc(F)cc5)CC4)cc3)ccnc2cc1OC` [XL092], the “TGI compared with vehicle” value (MC38 tumors) is reported as “significant TGI”, the IC50 (MET [1]) is reported as 11.9 ± 1.55 nM and the IC50 (TYRO3) is reported as 306 ± 1.37 nM. For the same compound, the IC50 (HUVEC cells) was 10.4 nM, the IC50 (MET [2]) was 25.4 ± 1.32 nM and the Tumor growth inhibition (SNU-5 tumors; 3 mg/kg/day) was 54.2%. For the same compound, the Tumor growth inhibition (SNU-5 tumors; 10 mg/kg/day) was 94.7%, the Tumor growth inhibition (MDA-MB-231 tumors; 3 mg/kg/day) was 73.6% and the Tumor growth inhibition (MDA-MB-231 tumors; 10 mg/kg/day) was 78.6%. The IC50 (AXL) was 3.89 ± 1.61 nM, the half-life [3] was “approximately 7 hours” and the “peripheral CD4+ T cells relative to vehicle” value (peripheral leukocytes) was “significant increases”. The “peripheral B cells relative to vehicle” value (peripheral leukocytes; antibodies 5 mg/kg) was “significant increases” and the “peripheral myeloid cells relative to vehicle” value (peripheral leukocytes; antibodies 5 mg/kg) was “significant decreases”.
